Paper PMC6911266 (Nature, 2019)
Numbering of substitutions follows the chain as printed. Several values for one entry are separate records, joined by “and”; a condition that tells them apart may be missing. Equal values may be shown once. Read-outs that look alike come from different tables or passages of the source.

Tests used:
PfCRT 7G8 [1] = biological target: T1, PfCRT 7G8 (Plasmodium falciparum, UniProt W7FI62); assay: Scintillation proximity assay; format: binding; conditions: for competition of [3H]-Arg binding (in words): 125 nM [3H]-Arg, 1 μM CQ or PPQ, 0.1 μM amodiaquine, 1 mM Arg, Lys or Leu; for EC50: half-maximal binding constant (EC50), isotopic dilution, SPA, nanodiscs, pH 7.5, isotopic dilution of [3H]-CQ or [3H]-PPQ
T1 sequence (W7FI62 1-424): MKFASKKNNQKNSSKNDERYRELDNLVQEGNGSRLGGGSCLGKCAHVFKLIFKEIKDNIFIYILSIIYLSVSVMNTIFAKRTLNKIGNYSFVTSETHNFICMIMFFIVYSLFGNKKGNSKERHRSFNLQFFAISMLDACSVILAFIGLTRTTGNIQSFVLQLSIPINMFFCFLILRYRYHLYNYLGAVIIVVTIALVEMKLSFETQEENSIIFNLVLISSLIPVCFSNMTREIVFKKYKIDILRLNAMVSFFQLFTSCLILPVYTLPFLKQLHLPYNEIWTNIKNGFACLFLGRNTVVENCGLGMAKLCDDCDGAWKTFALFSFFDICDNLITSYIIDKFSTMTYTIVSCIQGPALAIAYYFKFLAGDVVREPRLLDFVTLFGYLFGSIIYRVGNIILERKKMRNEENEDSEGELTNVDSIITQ

[2] = system: P. falciparum parasites with PfCRT haplotypes/mutations; conditions: cited from earlier work; for Associated Phenotype, mutation C350R: haplotype 7G8+C350R, this study; for Associated Phenotype, mutation C350R / Associated Phenotype, mutation C72S / Associated Phenotype, mutation F145I / Associated Phenotype, mutation G353V / Associated Phenotype, mutation H97Y / Associated Phenotype, mutation I218F / Associated Phenotype, mutation M343L / Associated Phenotype, mutation T93S / Associated Phenotype, mutation A220S / Associated Phenotype, mutation I356T/L / Associated Phenotype, mutation N326S/D / Associated Phenotype, mutation M74I / Associated Phenotype, mutation N75E / Associated Phenotype, mutation Q271E / Associated Phenotype, mutation R371I / Associated Phenotype, mutation K76T: field; for Associated Phenotype, mutation C72S: haplotype 7G8; for Associated Phenotype, mutation C101F: haplotype Dd2+C101F, lab; for Associated Phenotype, mutation F145I: haplotype Dd2+F145I; for Associated Phenotype, mutation G353V: haplotype Dd2+G353V; for Associated Phenotype, mutation H97Y: haplotype Dd2+H97Y; for Associated Phenotype, mutation I218F: haplotype Dd2+I218F; for Associated Phenotype, mutation M343L: haplotype Dd2+M343L; for Associated Phenotype, mutation T93S: haplotype Dd2+T93S; for Associated Phenotype, mutation A220S / Associated Phenotype, mutation I356T/L / Associated Phenotype, mutation N326S/D: haplotype Dd2/7G8; for Associated Phenotype, mutation M74I / Associated Phenotype, mutation N75E / Associated Phenotype, mutation Q271E / Associated Phenotype, mutation R371I: haplotype Dd2; for Associated Phenotype, mutation K76T: haplotype Dd2 and 7G8
[3] = system: P. falciparum WT (3D7) parasite line; assay: Parasite drug susceptibility assay; format: cell-based, Plasmodium falciparum; conditions: Plasmodium falciparum, 3D7, 72 h
Method in brief: (§1)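 Asynchronous asexual blood-stage parasites were seeded at 0.3% parasitemia and 1% hematocrit into 2-fold, 10-point test compound dilutions. Incubation was 72 h at 37°C under 5% O2/5% CO2/90% N2. Final parasitemia was read by flow cytometry. IC50 came from nonlinear regression, 4 independent assays in duplicate, with two-tailed Mann-Whitney U tests.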

PfCRT WT (3D7) = biological target: T2, PfCRT WT (3D7) (Plasmodium falciparum, UniProt Q9N623); assay: Transport; format: biochemical; conditions: for 1-min uptake, transport in proteoliposomes: 100 nM [3H]-drug, inwardly-directed pH gradient; for transport activity (in words): proteoliposomes
T2 sequence (Q9N623 1-424): T1 sequence (W7FI62 1-424) with S72C, T76K, S220A, D326N, L356I
Method in brief: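 PfCRT proteoliposomes (40 ng protein per assay) are loaded with 100 mM KPi, pH 7.5, and 2 mM β-mercaptoethanol. They are diluted into 100 mM Tris/Mes, pH 5.5, giving an inward pH gradient, with 100 nM [3H]-CQ (5.45 Ci/mmol) or [3H]-PPQ (15 Ci/mmol) for 1 min. Filter mock uptake without liposomes and control-liposome uptake are subtracted. Data come from 2 independent experiments, each with 4 technical replicates.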

PfCRT 7G8+C350R = biological target: T3, PfCRT 7G8+C350R (Plasmodium falciparum, UniProt W7FI62, C350R); assay: Equilibrium dialysis binding, PfCRT variant in nanodiscs; conditions: for Bmax, binding at pH 5.5 / Bmax, binding at pH 7.5: equilibrium dialysis
T3 sequence (W7FI62 1-424 C350R): T1 sequence (W7FI62 1-424) with C350R

PfCRT 7G8+F145I = biological target: T4, PfCRT 7G8+F145I (Plasmodium falciparum, UniProt W7FI62, F145I); assay: Transport; format: biochemical; conditions: for 1-min uptake, transport in proteoliposomes: 100 nM [3H]-drug, inwardly-directed pH gradient; for Vmax, transport in proteoliposomes: initial rates over 3 s, Michaelis-Menten fit; for transport activity (in words): proteoliposomes
T4 sequence (W7FI62 1-424 F145I): T1 sequence (W7FI62 1-424) with F145I

[4] = system: P. falciparum Dd2^Dd2 parasite line; assay: Parasite drug susceptibility assay; format: cell-based, Plasmodium falciparum; conditions: Plasmodium falciparum, DD2, 72 h
Method in brief: as §1

PfCRT 7G8 [5] = biological target: T1, PfCRT 7G8; format: biochemical; conditions: for transport activity (in words): proteoliposomes
[6] = binding at pH 5.5, equilibrium dialysis, pH 5.5
[7] = binding at pH 7.5, equilibrium dialysis, pH 7.5

Structure (SMILES) | competition of [3H]-Arg binding (in words) (PfCRT 7G8 [1]) | EC50 (PfCRT 7G8 [1]) | Associated Phenotype, mutation C350R [2] | Associated Phenotype, mutation C72S [2] | Associated Phenotype, mutation C101F [2] | Associated Phenotype, mutation F145I [2] | Associated Phenotype, mutation G353V [2] | Associated Phenotype, mutation H97Y [2] | Associated Phenotype, mutation I218F [2] | Associated Phenotype, mutation M343L [2] | Associated Phenotype, mutation T93S [2] | Associated Phenotype, mutation A220S [2] | Associated Phenotype, mutation I356T/L [2] | Associated Phenotype, mutation N326S/D [2] | Associated Phenotype, mutation M74I [2] | Associated Phenotype, mutation N75E [2] | Associated Phenotype, mutation Q271E [2] | Associated Phenotype, mutation R371I [2] | Associated Phenotype, mutation K76T [2] | IC50 [3] [µM] | further results
Clc1ccc2c(N3CCN(CCCN4CCN(c5ccnc6cc(Cl)ccc56)CC4)CC3)ccnc2c1 [PPQ, piperaquine] | effectively competed | ~0.19 µM and 0.19 µM | R low | S | R | R | R mod. | PPQ-R (CQ-R) | R | R low | PPQ-R (CQ-R) | S | S | S | S | S | S | S | S | 0.0162 ± 0.0013 | 1-min uptake, transport in proteoliposomes (PfCRT WT (3D7)): 0.51 ± 0.04 nmol/mg; transport activity (in words) (PfCRT WT (3D7)): Minimal; Kd (PfCRT 7G8+C350R; [6]): 0.21 ± 0.03 µM; Kd (PfCRT 7G8+C350R; [7]): 0.25 ± 0.04 µM; Bmax, binding at pH 5.5 (PfCRT 7G8+C350R; pH 5.5): 0.39 ± 0.02 mol CQ/mol PfCRT; Bmax, binding at pH 7.5 (PfCRT 7G8+C350R; pH 7.5): 0.41 ± 0.02 mol CQ/mol PfCRT; fold increase in Kd compared with 7G8 parental isoform (PfCRT 7G8+C350R; pH 5.5): ~ 2 fold; 1-min uptake, transport in proteoliposomes (PfCRT 7G8+F145I): 1.41 ± 0.12 nmol/mg; Vmax, transport in proteoliposomes (PfCRT 7G8+F145I): 109.30 ± 7.27 nmol/mg/min; transport activity (in words) (PfCRT 7G8+F145I): substantially increased; IC50 [4]: 0.0183 ± 0.0019 µM; transport activity (in words) (PfCRT 7G8 [5]): Minimal; transport activity (in words) (PfCRT 7G8 [5]; listed as [^3H]-PPQ): no detectable
CCN(CC)CCCC(C)Nc1ccnc2cc(Cl)ccc12 (centres unmarked) [CQ, chloroquine] | effectively competed | ~0.3 µM and 0.297 µM | S | R | S | S | S | PPQ-R (CQ-R) | R low | S | PPQ-R (CQ-R) | R | R | R | R | R | R | R | R | 0.0122 ± 0.0005 | 1-min uptake, transport in proteoliposomes (PfCRT WT (3D7)): 0.58 ± 0.08 nmol/mg; transport activity (in words) (PfCRT WT (3D7)): minimal uptake; Kd (PfCRT 7G8+C350R; [6]): 0.13 ± 0.03 µM; Kd (PfCRT 7G8+C350R; [7]): 0.3 ± 0.06 µM; Bmax, binding at pH 5.5 (PfCRT 7G8+C350R; pH 5.5): 0.37 ± 0.02 mol CQ/mol PfCRT; Bmax, binding at pH 7.5 (PfCRT 7G8+C350R; pH 7.5): 0.42 ± 0.03 mol CQ/mol PfCRT; 1-min uptake, transport in proteoliposomes (PfCRT 7G8+F145I): 0.24 ± 0.05 nmol/mg; Vmax, transport in proteoliposomes (PfCRT 7G8+F145I): 63.01 ± 3.57 nmol/mg/min; transport activity (in words) (PfCRT 7G8+F145I): reduced uptake; IC50 [4]: 0.143 ± 0.0218 µM; 1-min uptake, transport in proteoliposomes (PfCRT 7G8 [5]; 100 nM [3H]-drug, 1 min, inwardly-directed pH gradient): 3.14 ± 0.50 nmol/mg; catalytic turnover number (kcat) (PfCRT 7G8 [5]; from Vmax, assuming full activity of reconstituted PfCRT 7G8): ~ 0.2 s^−1; Vmax, transport in proteoliposomes (PfCRT 7G8 [5]; initial rates over 3 s, Michaelis-Menten fit): 92.2 ± 4.9 nmol/mg/min; time course of uptake (in words) (PfCRT 7G8 [5]; pH gradient 5.5–7.5 and membrane potential (valinomycin)): maximal within one minute; transport activity (in words) (PfCRT 7G8 [5]): robust transport activity
